Laboratory results: ChEMBL document CHEMBL4706486, “Usnic acid derivatives as tau-aggregation and neuroinflammation inhibitors” (Eur J Med Chem, 2020)
Activity calls are given as the source filed them. The calls are words filed in the database; no cut-off is given here.

species on record: Homo sapiens; assay: Inhibition of acetyl-PHF6 amide self-aggregation (unknown origin) in pH 7.4 phosphate buffer at 10 uM and 25 degreeC measured every 1 min for 120 mins under shaking condition by ThT fluorescence assay relative to control
Procedure, shortened: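 AcPHF6 dissolved in HFIP, dried overnight, 1 mM water stock used at once. Final 100 μM peptide, 20 μM ThT, 10 μM compound (≤0.1% DMSO) in 50 mM phosphate buffer pH 7.4, 25 °C. Ex 440/em 490 nm read each minute for 120 min, 10 s shaking (400 rpm) before each read. Inhibition from mean signal at 50–60 min; ≥3 wells; mean ± SD of three experiments; DMSO negative control.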

Row | Compound | inhibition
1 | CC(=O)c1c(O)c(C)c(O)c2c1OC1=Cc3c(c(C)nn3S(=O)(=O)c3ccc(C)cc3)C(=O)[C@@]12C | inactive
2 | CC(=O)c1c(O)c(C)c(O)c2c1OC1=Cc3c(c(C)nn3-c3ccc(C#N)cc3)C(=O)[C@@]12C | 20.1%
3 | CC(=O)c1c(O)c(C)c(O)c2c1OC1=CC(=O)/C(=C(/C)Nc3cc(C(C)(C)C)c(O)c(C(C)(C)C)c3)C(=O)[C@@]12C | inactive
4 | CC(=O)c1c(O)c(C)c(O)c2c1OC1=Cc3c(c(C)nn3-c3ccncc3)C(=O)[C@@]12C | 8.5%
5 | CC(=O)c1c(O)c(C)c(O)c2c1OC1=CC(=O)/C(=C(/C)Nc3cccc4cccnc34)C(=O)[C@@]12C | inactive
6 | CCOC(=O)c1ccc(-n2nc(C)c3c2C=C2Oc4c(C(C)=O)c(O)c(C)c(O)c4[C@@]2(C)C3=O)cc1 | 14.5%
7 | CC(=O)c1c(O)c(C)c(O)c2c1OC1=CC(=O)/C(=C(/C)N)C(=O)[C@@]12C | inactive
8 | CC(=O)c1c(O)c(C)c(O)c2c1OC1=CC(=O)/C(=C(/C)N[C@@H](Cc3ccccc3)C(=O)O)C(=O)[C@@]12C | inactive
9 | COc1ccc(-n2nc(C)c3c2C=C2Oc4c(C(C)=O)c(O)c(C)c(O)c4[C@@]2(C)C3=O)cc1 | 27.2%
10 | COc1cccc(-n2nc(C)c3c2C=C2Oc4c(C(C)=O)c(O)c(C)c(O)c4[C@@]2(C)C3=O)c1 | 24%
11 | CC(=O)c1c(O)c(C)c(O)c2c1OC1=Cc3c(c(C)nn3-c3nc4ccccc4[nH]3)C(=O)[C@@]12C | 12.2%
12 | CC(=O)c1c(O)c(C)c(O)c2c1OC1=Cc3c(c(C)nn3-c3n[nH]c(=O)c4ccccc34)C(=O)[C@@]12C | 9.3%
13 | COc1ccc(S(=O)(=O)n2nc(C)c3c2C=C2Oc4c(C(C)=O)c(O)c(C)c(O)c4[C@@]2(C)C3=O)cc1 | inactive
14 | CC(=O)c1c(O)c(C)c(O)c2c1OC1=Cc3c(c(C)nn3-c3cccnc3)C(=O)[C@@]12C | 29.8%
15 | CC(=O)c1c(O)c(C)c(O)c2c1OC1=CC(=O)/C(=C(/C)Nc3cnc(N)cn3)C(=O)[C@@]12C | 44.2%
16 | CC(=O)c1c(O)c(C)c(O)c2c1OC1=Cc3c(c(C)nn3-c3ccc(C(C)(C)C)cc3)C(=O)[C@@]12C | 22.3%
17 | CC(=O)c1c(O)c(C)c(O)c2c1OC1=Cc3c(c(C)nn3-c3ccc(C)nn3)C(=O)[C@@]12C | 40.9%
18 | CC(=O)c1c(O)c(C)c(O)c2c1OC1=Cc3c(c(C)nn3-c3ccc(F)cc3)C(=O)[C@@]12C | 26.9%
19 | CC(=O)c1c(O)c(C)c(O)c2c1OC1=Cc3c(c(C)nn3-c3nc4ccccc4s3)C(=O)[C@@]12C | inactive

Other lines, results leading:

Row | inhibition | Compound
20 | 29.8% | CC(=O)c1c(O)c(C)c(O)c2c1OC1=CC(=O)/C(=C(/C)Nc3ccc4scnc4c3)C(=O)[C@@]12C
21 | 48.4% | CC(=O)c1c(O)c(C)c(O)c2c1OC1=CC(=O)/C(=C(/C)Nc3ccc(Cl)cc3O)C(=O)[C@@]12C
22 | 48% | CC(=O)c1c(O)c(C)c(O)c2c1OC1=CC(=O)/C(=C(/C)Nc3ncccc3O)C(=O)[C@@]12C
23 | inactive | CC(=O)c1c(O)c(C)c(O)c2c1OC1=CC(=O)/C(=C(/C)Nc3cc(C(C)C)c(O)cc3C)C(=O)[C@@]12C
24 | 39.2% | CC(=O)c1c(O)c(C)c(O)c2c1OC1=CC(=O)/C(=C(/C)Nc3ccc4[nH]ccc4c3)C(=O)[C@@]12C
25 | 48.1% | CC(=O)c1c(O)c(C)c(O)c2c1OC1=CC(=O)/C(=C(/C)Nc3ccc(N(C)C)cc3)C(=O)[C@@]12C
26 | 46.4% | CC(=O)c1c(O)c(C)c(O)c2c1OC1=CC(=O)/C(=C(/C)Nc3ccc(N)cn3)C(=O)[C@@]12C
27 | 27.6% | CC(=O)c1c(O)c(C)c(O)c2c1OC1=CC(=O)/C(=C(/C)Nc3ccc4c(ccn4C)c3)C(=O)[C@@]12C
28 | inactive | CC(=O)c1c(O)c(C)c(O)c2c1OC1=CC(=O)/C(=C(/C)Nc3ccc4c(c3)ncn4C)C(=O)[C@@]12C
29 | 12.7% | CC(=O)c1c(O)c(C)c(O)c2c1OC1=CC(=O)/C(=C(/C)Nc3cc(C)ccc3O)C(=O)[C@@]12C
30 | 25.3% | CC(=O)c1c(O)c(C)c(O)c2c1OC1=CC(=O)/C(=C(/C)Nc3ccc(C)cc3O)C(=O)[C@@]12C
